Assay outcomes from PubChem BioAssay.
NR2E3 ag-1 – activates human NR2E3 receptor. Q9Y5X4. CHO-S Gal4-NCOR/VP16-NR2E3 two-hybrid, luciferase. inhibition of corepressor binding, % at 3.98 µM. actives 0.35% (n = 360,000). AID 602229;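 active = inhibition above the mean of all tested compounds plus 3 SD, cut at about 70% in these data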;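 also: 0% = DMSO with NR2E3 transfected cells and 100% = cells lacking NR2E3 construct; higher means lower luciferase signal from less NR2E3 corepressor binding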
Target sequence (Q9Y5X4 whole entry, looked up, the tested form may be a part): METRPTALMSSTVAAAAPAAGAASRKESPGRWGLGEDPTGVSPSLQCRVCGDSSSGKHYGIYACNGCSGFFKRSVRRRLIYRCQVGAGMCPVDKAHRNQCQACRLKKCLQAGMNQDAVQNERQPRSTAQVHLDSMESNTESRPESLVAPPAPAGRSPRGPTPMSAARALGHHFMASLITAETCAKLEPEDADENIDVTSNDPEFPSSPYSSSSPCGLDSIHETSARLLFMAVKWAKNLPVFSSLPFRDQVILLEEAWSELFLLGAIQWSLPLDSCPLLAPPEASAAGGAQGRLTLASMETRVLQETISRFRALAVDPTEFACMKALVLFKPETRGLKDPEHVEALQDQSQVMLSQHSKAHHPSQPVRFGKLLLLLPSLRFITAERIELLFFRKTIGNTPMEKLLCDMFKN
NR2E3 ag-2 – NR2E3 (human) agonism; GST-NR2E3/biotin-RetCOR TR-FRET, 1536-well; Q9Y5X4; actives 0.12% (n = 320,000); AID 2300; inhibition of corepressor binding, % at 4.78 µM;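 active = percent inhibition above the cutoff of mean plus 3 SD of all tested compounds, set per screening campaign, cut at about 20% in these data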;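 also: 0% = DMSO wells and 100% = biotin wells as full block of FRET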
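Material: NR2E3–RetCOR corepressor complex | Quantity: 1.35 nM GST-tagged NR2E3 final | Schedule: 5 h at 4 °C | Replication: Singlicate compound wells | Reagent: RetCOR corepressor, biotinylated, 7 nM | Controls: Biotin wells as high control, 0.6% DMSO wells as low control | Signal: TR-FRET, Eu(K)-anti-GST donor, streptavidin-D2 acceptor, ex 340, em 617/671 nm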
PG9 Ab binder – PG9 antibody binding by small molecule | TR-FRET gp120-PG9 antibody binding | inhibition, % at 6.7 µM | actives 0.43% (n = 360,000) | AID 624416; in the data active = inhibition above about 8.5%
Rev-erbA mod – modulators of human Rev-erb alpha DNA binding; actives 0.79% (n = 370,000); Rev-erbα–FITC-DNA binding, fluorescence polarization, 90 min; activity, % at 10 µM;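 active = activity above about 14%, limit read from the data; passing the limit was not always enough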;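 also: 0% = DMSO wells with 35 nM protein and 100% = DMSO wells with 750 nM protein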
NR2E3 ag confirm – confirmation of human NR2E3 agonists; shares compounds with NR2E3 ag-1; AID 624378; actives 51% (n = 2,300); CHO-S mammalian two-hybrid NR2E3-NCOR, luciferase luminescence; inhibition, % at 3.98 µM;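 active = average inhibition above a cutoff equal to the mean inhibition of all tested compounds plus one SD, cut at about 70% in these data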;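 also: 0% = DMSO in NR2E3 cells and 100% = DMSO in cells lacking NR2E3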
GAL4-VP16 luc – counter-screen for NR2E3 agonists: GAL4-VP16 reporter inhibitors; shares compounds with NR2E3 ag-1; CHO-S GAL4-VP16 luciferase reporter, luminescence; inhibition, % at 3.98 µM; actives 29% (n = 2,300); AID 624379;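 active = mean inhibition above a cutoff equal to the average over all tested compounds plus one standard deviation, cut at about 70% in these data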;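 also: luciferase from a UAS reporter driven by GAL4-VP16 transactivation; 0% = DMSO with VP16-transfected cells and 100% = DMSO with cells lacking VP16; higher means less reporter light so more repression of VP16 activity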
Starred values were filed as active, the others as inactive; / = no result shown; ! = a repeat was not active. Compounds with a hit are over-represented: about 1.4% of the library has one in this group of screens.

SMILES | NR2E3 ag-1 | NR2E3 ag-2 | PG9 Ab binder | Rev-erbA mod | NR2E3 ag confirm | GAL4-VP16 luc
O=C(CSc1nc2[nH]ncc2c(=O)[nH]1)Nc1cccc(Cl)c1 | -16.0 | -1.4 | 2.0 | -0.5 | / | /
Cc1ccc(OCCCCn2cnc3ccccc32)c(C)c1 | 71.9* | -1.4 | -1.9 | 3.5 | 88.5* | 60.2
c1ccc(CNc2ncnc3ccccc23)cc1 | 79.9*! | -0.4 | -2.2 | -1.4 | 72.4* | 71.1*
Cc1ccc(C)c(N2CCN(S(=O)(=O)c3ccc4c(c3)CC(C)N4C(=O)C3CC3)CC2)c1 (centres undefined) | -14.3 | 2.1 | -0.3 | 1.2 | / | /
CCc1nc2ccccc2c(C(=O)OCC(=O)C(C)(C)C)c1C | -0.1 | 3.4 | -1.5 | 0.3 | / | /
Oc1ccccc1-c1nc(NCc2ccco2)c2ccccc2n1 | -37.6 | -1.8 | 1.6 | -0.3 | / | /
CC(C)Oc1cc(F)ccc1-c1cc(C(=O)NCc2ccccc2)[nH]n1 | -0.7 | / | -2.1 | -4.3 | / | /
CC1=NN(C(N)=S)C(=O)C1N=Nc1c(Cl)cc([N+](=O)[O-])cc1Cl (centres undefined) | 83.4* | -2.1 | -3.8 | 14.0 | -42.9 | -76.8
Cc1ccc(-c2nc(CSCC(=O)N3CCN(c4ccccn4)CC3)c(C)o2)cc1 | 82.8* | -0.4 | -0.1 | 4.8 | 87.3* | 76.4*
O=C(NCCNCc1ccccc1)c1ccco1 | -35.9 | / | -0.4 | -16.5 | / | /
COc1ccc(CCNC(=O)C2CCN(C(=O)c3ccc(F)cc3)CC2)cc1OC | -20.2 | -1.5 | 1.4 | -4.2 | / | /
COc1cccc(NC(=O)Nc2ccc(Cc3ccncc3)cc2)c1 | 55.3 | -2.6 | 1.1 | 0.5 | 41.5 | 30.2
CC(=O)c1ccc(N2CCN(C(=O)C(=O)c3cn(CC(=O)N4CCOCC4)c4ccccc34)CC2)cc1 | -12.7 | / | 0.5 | -0.7 | / | /
C=CCSc1nsc(NC(=O)Nc2ccc(F)cc2)n1 | 93.4* | 4.3 | -1.5 | -1.6 | 100.3* | 87.8*
O=C(CN1C(=O)C(c2ccc(F)cc2)=NC12CCCC2)Nc1ccc(F)cc1 | 74.5* | 5.1 | -0.8 | -0.1 | 72.7* | 54.5
Cc1nnsc1C(=O)NC1CCCc2c1cnn2-c1ccc(F)cc1F (centres undefined) | 95.8* | 1.2 | -1.1 | -8.8 | 71.2* | 64.0
FC(F)(F)c1cnc(NNC(=S)Nc2ccccc2Cl)c(Cl)c1 | 52.5 | 6.4 | 0.0 | 0.9 | 65.6 | 65.9
N#CC(C#N)=C1C=C2C=C(N3CCCCC3)CCC2CC1 (centres undefined) | / | -5.7 | / | / | / | /
COc1ccccc1CNc1nc(NCc2ccc3occc3c2)c2sccc2n1 | 69.0 | / | -0.8 | -7.4 | 53.5 | 64.2
CCNC(=O)Cc1c(OC)ccc2cc(Br)ccc12 | -14.5 | 3.8 | 6.7 | -3.0 | / | /
COc1ccccc1NS(=O)(=O)c1ccc2c(c1)NC(=O)C(C)S2 (centres undefined) | 14.4 | -0.8 | -2.0 | -5.2 | / | /
COc1ccc(S(=O)(=O)N2CCCCC2)cc1NC(=S)Nc1ccccc1 | 90.7* | -2.6 | -0.1 | 2.6 | 86.4* | -12.2
Cc1cc(=O)n2[nH]c(C)c(-c3ccccc3)c2n1 | -26.9 | 2.4 | 0.4 | 0.9 | / | /
CCC(=O)N1CCc2cc(S(=O)(=O)Nc3ccc4c(c3)OCCO4)ccc21 | 53.3 | -1.5 | -3.1 | 0.6 | 88.9* | 78.2*
CC(=O)c1ccc(N2CCN(S(=O)(=O)c3ccc4c(c3)CC(C)N4C(C)=O)CC2)cc1 (centres undefined) | 70.3* | -0.7 | -2.5 | -5.4 | 91.7* | 73.4*
SMILES | NR2E3 ag-1 | NR2E3 ag-2 | PG9 Ab binder | Rev-erbA mod | NR2E3 ag confirm | GAL4-VP16 luc
CCOc1ccc(-c2nc(CSCC(=O)N3CCN(c4cccc(OC)c4)CC3)c(C)o2)cc1 | 66.3 | 1.6 | -0.4 | -4.3 | 78.2* | 52.7
CC(C)CC(CO)N1CCN(C(=O)c2cccc(C(F)(F)F)c2)CCC1=O (centres undefined) | 6.9 | 3.0 | -0.3 | -3.7 | / | /
CN(CC(=O)Nc1ccccc1Cl)C(=O)c1cccc(S(=O)(=O)N2CCN(c3ccccc3)CC2)c1 | 62.7 | / | 1.9 | 5.8 | 82.3* | 62.8
COc1ccc(-c2csc(NC(=O)c3ccccc3NS(=O)(=O)c3ccc(C)cc3)n2)cc1 | 95.0* | 0.3 | -0.9 | -0.1 | 98.2* | 84.7*
Cc1nnc2ccc(Oc3ccc(-c4ccccc4)cc3)nn12 | 69.9 | 7.2 | -1.0 | 1.1 | 91.0* | 73.5*
CCOC(=O)c1c(C)n(-c2ccc(C)cc2)c2c(C(C(C)=O)C(=O)O)c(Br)c(O)c(O)c12 (centres undefined) | -5.7 | 1.5 | -2.4 | 7.9 | / | /
COc1ccc(-c2ocnc2C(=O)NCc2nn(-c3ccccc3)nc2C)cc1 | 56.3 | 1.6 | 1.6 | 3.4 | 87.4* | 72.3*
CCCCn1c(N)c(N(C)C(=O)c2ccc(OCC3CCCO3)cc2)c(=O)[nH]c1=O (centres undefined) | 1.6 | 5.6 | 0.2 | 3.4 | / | /
Nc1nnnn1/N=C/C(Br)=C/c1ccccc1 | 65.3 | 2.8 | -0.7 | -6.5 | 46.7 | 30.5
CC1(C(=O)Nc2ccc3c(c2)OCCO3)CCN1C(=O)Cc1ccc(-c2ccccc2)cc1 (centres undefined) | 57.4 | / | 0.8 | -10.0 | 56.4 | 45.2
O=C(c1cccc(S(=O)(=O)N2CCN(c3ccc(F)cc3)CC2)c1)N1CCCC(C(F)(F)F)C1 (centres undefined) | 88.8* | -4.1 | 1.7 | -0.2 | 97.3* | 82.3*
COCCN(CC(=O)Nc1cccc(C)c1C)C(=O)Cc1sc(C)nc1-c1ccc(F)cc1 | 12.3 | 2.4 | -1.1 | 0.7 | / | /
O=C(COc1cccc2ccccc12)Nc1ccc(Cl)cc1C(=O)O | 77.9* | 1.4 | 0.4 | -9.3 | 94.7* | 54.6
O=C1CN=CN=CN1c1ccc(Cl)cc1Cl | -1.5 | -2.4 | -1.6 | -0.2 | / | /
COc1ccc(-c2coc3c(C(=O)NCCN4CCOCC4)cccc23)c(C)c1 | -10.5 | / | -1.2 | -6.1 | / | /
Cc1cc(C)cc(-n2nnnc2-c2cn(C)nc2C(F)(F)F)c1 | 6.5 | -0.1 | -0.8 | 3.4 | / | /
O=C(CN1C(=O)c2ccccc2S1(=O)=O)c1ccc2c(c1)OCCCO2 | 97.4* | -0.2 | -0.5 | 4.1 | 93.9* | 89.0*
CCc1cc2cc(C)ccc2nc1SCC(=O)NNC(=O)c1ccco1 | -9.9 | 2.2 | 0.5 | -1.1 | / | /
COc1ccc(-c2nnc(-c3ccc(N(C)C)cc3)o2)cc1 | -82.5 | 5.7 | 0.0 | -2.0 | / | /
S=c1[nH]nc(-c2ccccc2)o1 | 0.6 | 2.4 | 6.7 | -1.9 | / | /
Cc1ccc(NC(=O)CSc2nnc(-c3ccccn3)n2C)cc1 | -5.0 | 0.8 | -1.1 | -0.2 | / | /
COc1ccc(NC(=S)N(CCCN2CCOCC2)Cc2ccco2)cc1 | -7.4 | -1.4 | -1.0 | 5.0 | / | /
CCn1c(=O)cc(OCC(=O)Nc2cccnc2)c2ccccc21 | -33.1 | 1.5 | -0.5 | 4.4 | / | /
COC(=O)c1c(C)oc2ccc(N(C(=O)c3ccncc3)S(=O)(=O)c3ccc4ccccc4c3)cc12 | 89.0* | -4.7 | -1.7 | -2.2 | 97.1* | 87.2*
